The source of these data is PubChem BioAssay AID1424 (The Scripps Research Institute Molecular Screening Center, 2008).

Out of some 220,000 compounds screened, about 390 (0.18%) were called active. This is one part of a sample in which actives are shown more often than they occur.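 Rule for the calls: active = activation above its plate's cutoff, the mean activation of test wells on that plate plus 3 SD (cut at about 19% in these data); inactive = the rest.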

In the test the test system is transient receptor potential cation channel N1 (TRPN1/NompC), Danio rerio. The experiment in a line: TRPN1 activation via calcium influx – cell-based, HEK293, calcium fluorescence, zebrafish, primary screen (AID 1424).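 Note: 0% = DMSO alone and 100% = 87 µM carbachol.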 The settings on record: HEK293 zebrafish TRPN1-YFP, Fluo-8 calcium fluorescence; at 3 µM; stronger effect = higher value; 100% = response to 87 µM carbachol. In outline:
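Material: zebrafish TRPN1-YFP in HEK293 cells; Doses: single test compound dose, 3 µM nominal, 0.3% DMSO; Timing: dye loading 1 h at 37 °C, then 30 min room temperature; Technique: intracellular calcium fluorescence with Fluo-8; Benchmarks: high carbachol 87 µM, low DMSO alone.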
For the molecule `CCOc1cc(/C=C(\C#N)c2nc(-c3cccs3)c(NC(C)=O)s2)ccc1O`, the activation is 26.9% (active). The same measure for `CCC(C(=O)OCC(=O)Nc1ccc(C(=O)Nc2ccc(OC)cc2)cc1)c1ccccc1` (stereo not drawn): 2.79% (inactive); for `CN(C)CCOCCOc1ccc(Cl)c2ccccc12`: 1.52% (inactive); for `Cc1nn(-c2ccccc2)c(NC(=O)c2cccs2)c(-c2ccc(Cl)cc2)c1=O`: -0.42% (inactive). For `Cc1ccc(Nc2cc(C)nc3c(C)ccc([N+](=O)[O-])c23)cc1`, the activation is -2.21% (inactive). `CCOC(=O)COc1nc(C)cc(C(F)(F)F)c1C#N`: the activation is -0.81% (inactive). The same measure for `COc1cc(OC)c(-n2cc(-c3ccc(Cl)cc3)[nH]c2=O)cc1Cl`: 32.6% (active). `COC(=O)/C(C#N)=C/c1occc1C`: the activation is 1.02% (inactive). The figure for `C=CCNC(=O)c1ccccc1NC(=O)c1ccc(Cl)c(S(=O)(=O)Nc2cccc(C)c2C)c1` is 1.27% (inactive).

Turning to `CCOc1cc(/C=C2/C(=N)N3OC(C)=CC3=NC2=O)ccc1OC`, the activation is -0.5% (inactive).

Take `COc1ccc(/C=N/NC(=O)C(C)N(c2ccc(OC)cc2)S(C)(=O)=O)cc1` (stereo not drawn): the activation was 0.5% (inactive). For the molecule `Cc1ccc(C2C(C#N)C(C#N)N3CCCN23)cc1` (stereo not drawn), the activation is -0.02% (inactive). The same measure for `O=C1NCC(=O)N(Cc2ccccc2)/C1=C/c1ccccc1`: 0.65% (inactive); for `COC(=O)c1cc(NC(=O)CN2CCN(C(C)=O)CC2)cc(C(=O)OC)c1`: 2.13% (inactive).

With `COC(=O)c1ccc(C(NC(=O)OCc2ccccc2)/C(C)=C/[C@@H](C)C(=O)NCc2ccc(OC)c(OC)c2)cc1` (stereo partly drawn), the activation is -0.55% (inactive). Consider `CC1=CC2=NC(=O)/C(=C/c3coc4ccccc4c3=O)C(=N)N2O1`, for which the activation was 35.5% (active). The same measure for `Cc1ccc(N2C(=O)CC(N3CCSCC3)C2=O)c(C)c1` (stereo not drawn): 40.3% (active); for `CC(C)(C)c1cnnn1-c1ccc([N+](=O)[O-])cc1`: 1.54% (inactive); for `CONc1nc2nonc2nc1NOC`: 2.6% (inactive).

As for `CCCCCCCCCOC1OC(CO)C(O)C(O)C1NC(C)=O` (stereo not drawn), the activation was 1.72% (inactive). Turning to `COc1ccccc1CSc1ncc(-c2ccc([N+](=O)[O-])cc2)[nH]1`, the activation was -2.17% (inactive). Turning to `O=C(COC(=O)c1c2c(nc3ccccc13)/C(=C\c1cccs1)CCC2)Nc1ccccc1Cl`, the activation was -1.63% (inactive). The same measure for `COc1cc(OC)cc(C(=O)N[C@H](C(=O)OCC(=O)NC(C)c2ccccc2)C(C)C)c1` (stereo partly drawn): 46.5% (active); for `Cc1cc(Nc2ccc(Cl)cc2)nc(N2CCOCC2)n1`: -0.78% (inactive); for `Cn1ccs/c1=N\S(=O)(=O)c1ccc(C(C)(C)C)cc1`: 1.16% (inactive). On to `COCc1cc(=O)[nH]c(SC)n1`, for which the activation was 1.98% (inactive). With `N#C/C(=C/c1ccc(-c2ccccc2[N+](=O)[O-])o1)C(=O)NCCN1CCCCC1`, the activation is -2.16% (inactive). With `COc1ccc(C(=O)NC(=S)NNC(=O)c2c(-c3ccccc3)noc2C)cc1`, the activation is 44% (active). With `O=c1[nH]c2c(c(=O)n1Cc1ccccc1)CCC2`, the activation was -0.42% (inactive). The figure for `COc1cc(/C=N\Nc2nc(-c3cccs3)c(NC(C)=O)s2)ccc1O` is 0.7% (inactive).

As to `O=C(Cc1ncc(C(F)(F)F)cc1Cl)Nc1cccc(Br)c1`, the activation was 0.3% (inactive). As to `CC(=O)c1c(C)[nH]c(=S)c(C#N)c1-c1ccc(F)cc1`, the activation is -0.66% (inactive). For `COc1ccc(C(C)=O)cc1COc1ccc(Cl)c(C)c1`, the activation is 0.81% (inactive).

For the molecule `COc1ccc(NC(=S)N2N=CCC2c2ccccc2)cc1` (stereo not drawn), the activation was 0.6% (inactive).

`O=c1c(Cl)c(NCc2ccc(F)cc2Cl)cnn1C12CC3CC(CC(C3)C1)C2`: the activation was 0.56% (inactive).

With `O=[N+]([O-])/C=C1\CCCCCN1`, the activation is 3.32% (inactive). The figure for `COc1cc(OC)cc(C(=O)N[C@H](C(=O)Nc2nc3ccccc3[nH]2)C(C)C)c1` is -2.24% (inactive); for `CCOC(=O)CC1C(=O)NCCN1c1nc2c(C)cccn2c(=O)c1/C=C1\SC(=S)N(C(C)CC)C1=O` (stereo not drawn) it is 23.3% (active); for `COC(=O)C1=NN(c2ccccc2)C2C(=O)N(c3ccccc3OC)C(=O)C12` (stereo not drawn) it is -0.87% (inactive). For the molecule `CC(=O)c1ccc(-c2ccc(Cn3c(C)nc4cc(N)c(C)nc43)cc2)cc1`, the activation was 0.89% (inactive). The same measure for `COc1cc(OC)c(C(=O)NC2CC(C)(C)NC(C)(C)C2)cc1OC`: 2.05% (inactive). The same measure for `NS(=O)(=O)c1ccc(NC(=O)COC(=O)c2c3c(nc4ccccc24)/C(=C\c2ccc4c(c2)OCO4)CCC3)cc1`: 47.9% (active); for `Cc1ccc(NC(=O)CN(C)CC(=O)Nc2cccc(F)c2)cc1[N+](=O)[O-]`: 8.52% (inactive). The same measure for `CCC(C)NC(=O)c1ccc(N2CCC3(CC2)OCCO3)c([N+](=O)[O-])c1` (stereo not drawn): 0.89% (inactive); for `CCc1nc2ccccc2c(C(=O)NCc2ccc(OC)cc2)c1C`: -0.1% (inactive).

In the case of `CCOP(=O)(OCC)C(Nc1ccc([N+](=O)[O-])cc1)c1ccc(Cl)cc1` (stereo not drawn), the activation was -1.18% (inactive). The same measure for `CCC(C(=O)Nc1ccc2c(c1)OCCO2)c1ccccc1` (stereo not drawn): -0.31% (inactive); for `O=C(NC(Nc1nc2ccc([N+](=O)[O-])cc2s1)(C(F)(F)F)C(F)(F)F)c1ccccc1`: 27.4% (active); for `COc1cc(C(=O)OC(C)C(=O)NCC2CCCCC2)cc(NC(=O)c2ccco2)c1OC` (stereo not drawn): -0.78% (inactive).

On to `CC1Cc2ccccc2N1CC(=O)Nc1ccc(S(N)(=O)=O)cc1` (stereo not drawn), for which the activation is 1.19% (inactive). The same measure for `C/C(=N\NC(=O)CC(C)C)c1c(C(F)(F)F)[nH]n(-c2nc3ccccc3s2)c1=O`: -0.3% (inactive); for `CCN1/C(=C\c2ccc3ccccc3[n+]2CC)Sc2cc(C)ccc21`: 38.4% (active). The figure for `CCN(CC)C(=O)CC1(c2ccccc2OC)CCOC(C(C)C)C1` (stereo not drawn) is -0.7% (inactive). The same measure for `COc1cc(NC(=O)c2ccccc2NS(=O)(=O)c2ccc(Cl)s2)cc(OC)c1`: 21% (active). Consider `COc1ccc(OCc2n[nH]c(=S)n2N)cc1`, for which the activation was 0.96% (inactive). The figure for `Cc1nc(=O)c(-c2ccccc2)c(C)n1-c1ccc(Br)cc1` is 1.06% (inactive). Take `Cc1cc(C(=O)NNC(=S)Nc2ccccc2C)cs1`: the activation was 3.43% (inactive). Consider `CC(CNS(=O)(=O)c1ccc(Br)cc1)CN(C)C` (stereo not drawn), for which the activation is 0.45% (inactive). The same measure for `O=C(CCNC(=O)Cn1ccc2ccccc2c1=O)NCCC1=CCCCC1`: -0.5% (inactive); for `Fc1ccc(NC(=S)N2CCc3[nH]c4ccccc4c3C2)cc1`: 3.02% (inactive); for `COc1ccc(N2C(=O)c3ccccc3NC2c2ccc(OC)c(CN3CCOCC3)c2)cc1` (stereo not drawn): 0.64% (inactive). The same measure for `COc1ccc(COC(=O)N/N=C(\C)CC(=O)Nc2ccc(Cl)cc2)cc1`: -1.28% (inactive); for `Cc1ccc(O)c(NC(=S)NC(=O)COc2ccc(Br)cc2)c1`: 30.4% (active).
